From the RNAGym collection of RNA variant scans (doi:10.1126/science.aae0568)
This sample holds only a part of the variants without activity.

B1: tRNA (parent)
chain: GUUCCGUUGGCGUAAUGGUAACGCGUCUCCCUCCUAAGGAGAAGACUGCGGGUUCGAGUCCCGUACGGAACG

Variants of: B1
Assay: yeast fitness relative to wild type (ratio to wild type); higher = fitter; tRNA-Arg(CCU), competitive growth, 37 C, YPD
Procedure, shortened: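 The tRNA-Arg(CCU) gene variants were made by chemical synthesis with a 3% per-site mutation rate at 69 sites and inserted at the native genomic locus of Saccharomyces cerevisiae. After pooling, the strains were competed in YPD at 37°C for 24 hours in six parallel replicates. Gene amplicons from the start population and each end population were read by 100-nucleotide paired-end sequencing, and Darwinian fitness relative to wild type was taken from genotype frequency changes. Genotypes needed ≥ 100 starting reads, and estimates < 0.5 were set to 0.5.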

Row | Variant | yeast fitness
1 | A15U U54C | 0.703
2 | U7A | 0.826
3 | C33U C61U | 0.734
4 | A37C A43U A65U | 0.651
5 | U3C G12C A20U C22G G50A C61A | ≤ 0.5
6 | G18C A65U | 0.691
7 | U16G A57G | 0.805
8 | A15G U53C C61G | ≤ 0.5
9 | C11U A45G U59A | 0.526
10 | U54A C62U A65G G68A | ≤ 0.5
11 | U3C C30G C31U C60G C61G | 0.571
12 | U7A G38A A43U | 0.53
13 | C5U A36G C49U A69C | ≤ 0.5
14 | A20G A40C A42U A43C G48A C55G | ≤ 0.5
15 | U7G A37U A65G | 0.699
16 | A20G C60A A70C | 0.556
17 | G51C U54A G56C | ≤ 0.5
18 | C46U A57C | 0.638
19 | C4G C34G A40G | 0.57
20 | U28C A37C A40U G63A A70C | ≤ 0.5
21 | C5G U16A A21C A57C | 0.624
22 | C5U G58A | 0.88
23 | A21C C29G A36G C46U G58A | 0.535
24 | C4U C11G C30G | ≤ 0.5

Row | Variant | yeast fitness
25 | G17A C29U C33U A57C G68U | ≤ 0.5
26 | C4G G9A G39A A65U A69U | ≤ 0.5
27 | G38A A40G C66A | 0.597
28 | A43C A57C | 0.681
29 | A21C C34G C46U | ≤ 0.5
30 | U7C C66U | 0.921
31 | C11G U47A C62G C66G | ≤ 0.5
32 | U3C G17C C29G C49G | 0.885
33 | C4A C11A C29G A40G C62G | ≤ 0.5
34 | G6A G18A | 0.824
35 | G12A C24U C31G | 0.532
36 | U3A U53C C55U | ≤ 0.5
37 | C46G G58A U59G | ≤ 0.5
38 | A14G A40G | 0.856
39 | C4G G9C C22A C62A C66G | ≤ 0.5
40 | C24U A45U | 0.919
41 | G6C A37G | 0.728
42 | C4G C22A U35A | ≤ 0.5
43 | A14C C27A U28A A45G | ≤ 0.5
44 | G18A A42C | 0.635
45 | G25A G58C A69C | 1.01
46 | G9C G41A C55U U59A A70U | ≤ 0.5
47 | A36U A70G | 0.607
48 | A40G G50C A57C G58C | 0.636

Row | Variant | yeast fitness
49 | C5A G17C C27U A57C | ≤ 0.5
50 | C30G A42U G58C | ≤ 0.5
51 | C11A A43G C61U | ≤ 0.5
52 | C11G C30U | 0.643
53 | A20G U28C A40C | 0.634
54 | U32C G39C G67C | ≤ 0.5
55 | C5A U8C G38A C62G | 0.643
56 | U19A C24U G38A U54C A69C | ≤ 0.5
57 | U3C C5A G18C A45C G56C C60U G68U | ≤ 0.5
58 | G6A G44U C66U | 0.601
59 | C11U A42G U59C C61U | ≤ 0.5
60 | C4U C22G C24U C62G | ≤ 0.5
61 | G17A C24G C27G G67A | 0.583
62 | C4U U7C | 1.08
63 | G18A A21C A37C C66A | 0.695
64 | C31U C46G A69U | 0.731
65 | A36G G48A C49G U59A | ≤ 0.5
66 | G17A U59A C66U | ≤ 0.5
67 | U7C C55U | 0.847
68 | U8C G23C C29G A45U C66U | ≤ 0.5
69 | A42U C46U C62U | 0.89
70 | C27A C29U A40G | ≤ 0.5
71 | C24U U26G | 0.987
72 | U3C U8G U32A C33G C61U C62U | 0.561

Row | Variant | yeast fitness
73 | C46U G68C | 1.02
74 | U2C A14C A37U A40C | ≤ 0.5
75 | U2C G12A G18C C33U C60A | ≤ 0.5
76 | A20C C33A G41C C49G A70U | 0.575
77 | G18A A21C G58C C60U | ≤ 0.5
78 | A45G C49G A65C | ≤ 0.5
79 | C5G U8A U28C G51A A69C | ≤ 0.5
80 | C5A A21G C31G G56C U59A C60G C62G A70C | ≤ 0.5
81 | C4A A15U A42G C61U | ≤ 0.5
82 | U3C C30A A65G | 0.702
83 | A14G G18C G50C | ≤ 0.5
84 | G38C C55G G67A | ≤ 0.5
85 | C31U C34G | 0.591
86 | A45C G51A | 0.919
87 | U28A A40G A43U A65U C66U | ≤ 0.5
88 | G50A G51C | 0.585
89 | U7C C24A G67A | ≤ 0.5
90 | C11U G56C C62U G68U | ≤ 0.5
91 | A14C A45G G68C | ≤ 0.5
92 | U32C A40G A70C | 0.634
93 | C11G C62U C66U | ≤ 0.5
94 | C62G | 0.924
95 | U8A C22G G25A C27A C33U C49G | 0.642
96 | C5G A14U C29U C33G A43U U54C | ≤ 0.5

Row | Variant | yeast fitness
97 | U16A C22A C29U A36G A45C | ≤ 0.5
98 | G44A C49U A69C | 0.752
99 | C5U A43G | 0.966
100 | C55U A70U | 0.715
101 | G50U U59G | 0.796
102 | U3A C31G A43U C60G A65C G67C | 0.664
103 | C33G A42G G52A C62A | ≤ 0.5
104 | G9C A21U C66A | 0.585
105 | U8C U16A | 0.934
106 | C11A A20U U32C | 0.733
107 | U47C U53C A57C | ≤ 0.5
108 | G9A A45G G68C | 0.543
109 | G56A A65G | 1.01
110 | A45U G58A | 0.907
111 | A15C U28A C34G A43U | 0.564
112 | A20U C29G A43U C66U | ≤ 0.5
113 | C5G U8G C11G C49U C61G | ≤ 0.5
114 | G6C G23A | 0.893
115 | U16C C55U A57C G58A | 0.593
116 | U8C A15C U32A A70C | ≤ 0.5
117 | C5A A15U C24G | ≤ 0.5
118 | U2G A45U C49U C61G | ≤ 0.5
119 | U2C U19C A45C C55U | ≤ 0.5
120 | C30A G68A A69C | 0.629

Row | Variant | yeast fitness
121 | C4A U19G | 0.742
122 | A37G A69U | 0.856
123 | U7C A21U | 0.769
124 | C11A A20U C27U U47C G50A | 0.618
125 | U2A C11G G17A A20U C33G G38C A70G | ≤ 0.5
126 | C11G G41A G67U G68C | 0.569
127 | U2C U8C G23C C31G C33U A42G G52C G58C | ≤ 0.5
128 | A37G C60G | ≤ 0.5
129 | G9C C24U C30G G51A C60U | ≤ 0.5
130 | U59C A65U | 0.96
131 | U7G C55U | 0.855
132 | U2C C11G C46A A70C | ≤ 0.5
133 | C33U A43U G44A C49G G50C C61U C66U | ≤ 0.5
134 | C4A A14G C22G C29U | 0.569
135 | G9C U13C | 0.626
136 | U3A A43U C49U | 0.69
137 | A14C U16C A69U | ≤ 0.5
138 | A37G G52C | ≤ 0.5
139 | U8G C24G G41A C49U | ≤ 0.5
140 | G18U C24U A69U | ≤ 0.5
141 | G18A C29A | 0.539
142 | G25A | 0.984
143 | G51A G52C C61U | 0.536
144 | C5U U59C | 0.946

Row | Variant | yeast fitness
145 | C24G U53A | 0.533
146 | A14G U53C | 0.775
147 | U7C C49G | 0.774
148 | C5G U8A G41C U47A C61A G67C | ≤ 0.5
149 | C27U U28A | 0.699
150 | C5G U47C C61G | 0.519
151 | G6A C27A | 0.707
152 | C4A U32A | 0.876
153 | A21C G48A C55U A65C | ≤ 0.5
154 | U3C A15G | 1.03
155 | G48C C49U A70U | 0.724
156 | C33G A37G A40C C49G G67C | ≤ 0.5
157 | C11G A15C U47G | ≤ 0.5
158 | U13A A57G | 0.792
159 | C5U C22A C27G | 0.569
160 | C22U C24G A65U | ≤ 0.5
161 | C24U C31G G44A U64A | ≤ 0.5
162 | C5G A20C C31A | 0.55
163 | A15G U53G | 0.61
164 | U19C A42U G68C | ≤ 0.5
165 | U8A G25C C31G | ≤ 0.5
166 | G10C A36C A57C | ≤ 0.5
167 | G18C C29U C49G | ≤ 0.5
